Consider 8 compounds from ChEMBL document CHEMBL1129972 (J Med Chem, 1997).

Bridge positions count the residues as written; N and C are the ends. Square brackets hold non-standard residues; d marks the D form. Peptide text beside a SMILES is read from it. Pen = CC(C)(S)[C@H](N)C(=O)O; hCys = N[C@@H](CCS)C(=O)O Some results are limits rather than exact numbers.

The target of experiment [1] is T1, Angiotensin II receptor (AT-1) type-1 (Rattus norvegicus, UniProt P29089+P25095).
T1 sequence (P29089 whole entry): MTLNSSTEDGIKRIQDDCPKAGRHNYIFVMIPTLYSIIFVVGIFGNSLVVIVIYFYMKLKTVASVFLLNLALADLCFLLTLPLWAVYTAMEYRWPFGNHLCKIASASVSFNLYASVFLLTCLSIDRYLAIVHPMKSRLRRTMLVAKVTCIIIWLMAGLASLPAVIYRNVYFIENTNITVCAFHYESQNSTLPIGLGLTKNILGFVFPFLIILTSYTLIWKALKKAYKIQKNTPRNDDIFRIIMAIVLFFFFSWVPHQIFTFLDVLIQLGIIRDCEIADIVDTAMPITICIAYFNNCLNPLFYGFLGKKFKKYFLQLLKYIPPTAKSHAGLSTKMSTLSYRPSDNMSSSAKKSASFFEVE
T1 sequence (P25095 whole entry): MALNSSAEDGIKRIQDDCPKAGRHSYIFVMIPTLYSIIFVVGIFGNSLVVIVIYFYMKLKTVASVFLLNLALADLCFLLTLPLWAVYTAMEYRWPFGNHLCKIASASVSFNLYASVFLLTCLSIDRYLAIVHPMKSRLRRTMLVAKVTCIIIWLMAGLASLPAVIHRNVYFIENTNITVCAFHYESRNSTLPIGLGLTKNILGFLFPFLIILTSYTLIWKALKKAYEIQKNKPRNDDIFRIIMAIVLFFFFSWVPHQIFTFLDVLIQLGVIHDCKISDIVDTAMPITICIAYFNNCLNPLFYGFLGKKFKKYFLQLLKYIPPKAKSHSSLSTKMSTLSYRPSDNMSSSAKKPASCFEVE
Kind of experiment: Inhibitory concentration against [125 I]Ang II binding to rat pituitary membranes Angiotensin II receptor type 1 without 0.2% bovine serum albumin.

Experiment [2] is filed under the species Oryctolagus cuniculus. Kind of experiment: Concentration which produces 50% of maximal contractile response at rabbit aorta strips. The class given is functional. The procedure, abridged:
(§1)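 Thoracic aortic rings (2 mm) from male New Zealand white rabbits (2.5–3.5 kg, pentobarbitone-anesthetized) in Krebs' bicarbonate buffer, 38.5 °C, pH 7.4, 95% O2/5% CO2; isometric tension, 2 g resting, ~90 min equilibration with one 300 nM Ang II challenge. Control cumulative Ang II curve (3×10^-10–10^-7 M), then cumulative test-compound curve 3×10^-10–10^-5 M; response as % of control Ang II maximum.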

Experiment [3] deals with T1, Angiotensin II receptor (AT-1) type-1. Kind of experiment: Inhibitory concentration against specific binding of [125 I]Ang II to rat pituitary membranes (Angiotensin II receptor, type 1) in presence of 0.2% bovine serum albumin. The class given is cell membranes, Membrane.
The species named for experiment [4] is Oryctolagus cuniculus. Kind of experiment: Contractile activity in isolated rabbit aortic rings. The class given is functional, Aorta. The essentials:
as §1

In experiment [1], `CC[C@H](C)[C@@H](C(=O)N[C@@H](Cc1cnc[nH]1)C(=O)N1CCC[C@H]1C(=O)N[C@@H](Cc1ccccc1)C(=O)O)N1Cc2cc(NC(=O)[C@H](CCCN=C(N)N)NC(=O)[C@@H](N)CC(=O)O)ccc2[C@@H](Cc2ccc(O)cc2)C1=O` registered a half-inhibitory concentration (IC50) greater than 100000 nM.

`CC[C@H](C)[C@@H](C(=O)N[C@@H](Cc1c[nH]cn1)C(=O)N1CCC[C@H]1C(=O)N[C@@H](Cc1ccccc1)C(=O)O)N1CCC(CNC(=O)[C@H](CCCN=C(N)N)NC(=O)[C@@H](N)CC(=O)O)=C[C@@H](Cc2ccc(O)cc2)C1=O` displayed a half-maximal inhibitory concentration (IC50) in experiment [1] of 2.8 nM. The EC50 in the experiment listed under Oryctolagus cuniculus [2] was 830 nM.

Take `CC1(C)SSC(C)(C)[C@@H](C(=O)N[C@@H](Cc2c[nH]cn2)C(=O)N2CCC[C@H]2C(=O)N[C@@H](Cc2ccccc2)C(=O)O)NC(=O)[C@H](Cc2ccc(O)cc2)NC(=O)[C@H]1NC(=O)[C@H](CCCN=C(N)N)NC(=O)[C@@H](N)CC(=O)O` (H-DR[Pen]Y[Pen]HPF-OH; disulfide 3-5): the half-inhibitory concentration (IC50) in experiment [1] was found to be 0.9 nM; in experiment [3] it was 3.8 nM. This compound also had a concentration giving a half-maximal response (EC50) in the experiment filed under Oryctolagus cuniculus [2] of 217 nM.

Consider `NC(N)=NCCC[C@H](NC(=O)[C@@H](N)CC(=O)O)C(=O)N[C@H]1CCSSCC[C@@H](C(=O)N[C@@H](Cc2c[nH]cn2)C(=O)N2CCC[C@H]2C(=O)N[C@@H](Cc2ccccc2)C(=O)O)NC(=O)[C@H](Cc2ccc(O)cc2)NC1=O` (H-DR[hCys]Y[hCys]HPF-OH; disulfide 3-5), for which the concentration for half-maximal inhibition (IC50) in experiment [1] is given as 1.7 nM; in experiment [3], 15.4 nM. The compound further registered a pD2 in the experiment listed under Oryctolagus cuniculus [4] of 8.48.

With `CC[C@H](C)[C@@H](C(=O)N[C@@H](Cc1c[nH]cn1)C(=O)N1CCC[C@H]1C(=O)N[C@@H](Cc1ccccc1)C(=O)O)N1CCC(CNC(=O)[C@H](CCCN=C(N)N)NC(=O)[C@@H](N)CC(=O)O)=C[C@H](Cc2ccc(O)cc2)C1=O`, the IC50 in experiment [1] came to 2 nM.

For `CC[C@H](C)[C@@H](C(=O)N[C@@H](Cc1c[nH]cn1)C(=O)N1CCC[C@H]1C(=O)N[C@@H](Cc1ccccc1)C(=O)O)N1Cc2cc(NC(=O)[C@H](CCCN=C(N)N)NC(=O)[C@@H](N)CC(=O)O)ccc2[C@H](Cc2ccc(O)cc2)C1=O`, the IC50 in experiment [1] is reported as greater than 100000 nM.

In the case of `CC[C@H](C)[C@H](NC(=O)[C@H](Cc1ccc(O)cc1)NC(=O)[C@@H](NC(=O)[C@H](CCCNC(=N)N)NC(=O)[C@@H](N)CC(=O)O)C(C)C)C(=O)N[C@@H](Cc1cnc[nH]1)C(=O)N1CCC[C@H]1C(=O)N[C@@H](Cc1ccccc1)C(=O)O` [ANGIOTENSIN II], the EC50 in the experiment listed under Oryctolagus cuniculus [2] was 2.6 nM. In other words, the single-digit nanomolar range.

Take `NC(N)=NCCC[C@H](NC(=O)[C@@H](N)CC(=O)O)C(=O)N[C@H]1CSSC[C@@H](C(=O)N[C@@H](Cc2c[nH]cn2)C(=O)N2CCC[C@H]2C(=O)N[C@@H](Cc2ccccc2)C(=O)O)NC(=O)[C@H](Cc2ccc(O)cc2)NC1=O` (H-DRCYCHPF-OH; disulfide 3-5): the concentration for half-maximal inhibition (IC50) was found to be 2.9 nM in experiment [1] and 28 nM in experiment [3].

A word on the IC50: it is the point on the concentration scale where inhibition reaches its midpoint. What is called EC50 is the concentration giving half of the maximal effect. Higher therefore signals a less potent agent.
